# Compound activity: PubChem BioAssay, several laboratories
# The list is not random: actives were taken first. Their share in the collection is about 12%.
# Arbovirus inh: arbovirus infection inhibition | arbovirus infection cell-based antiviral screen | AID 1251 | inhibition, % at 10 µM | 200,000 tested, 0.37% active; in the data active = inhibition above about 30%
# Wee1 degr inh: blocks degradation of human Wee1 kinase. P30291. HeLa Luc-Wee1K328M stability, luciferase luminescence; 100% = proteasome inhibitor MG132 effect. reporter increase, % at 5 µM. 220,000 tested, 1.2% active;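 active = activation above the mean of all tested compounds plus 3 SD, set per screening run, cut at about 8.8% in these data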;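 also: cells exposed to compound for 20 h before luminescence read; 0% = DMSO alone and 100% = MG132 at 30 µM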
# L major viab: inhibitors of Leishmania major promastigote growth; AID 1063; 200,000 tested, 9% active; Leishmania major promastigotes, resazurin fluorescence viability; inhibition, % at 10 µM;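 also: promastigotes grown with compound for 44 hours at 28 °C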
# Rad51 HR inh: blocks human Rad51 in homologous recombination. hRad51 DNA strand exchange, fluorescence dequenching. inhibition, % at 10 µM. Q06609. 200,000 tested, 0.085% active;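 active = inhibition above 40% at the single screening dose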;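 also: 0% = DMSO control wells and 100% = blanks with heterologous ssDNA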
#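 Read-out basis: percent inhibition relative to plate controls and blanks / Assay system: human Rad51 nucleoprotein filaments preassembled on unlabelled ssDNA / Timing: filaments 15 min 37 °C, then compound 30 min / Control set: per-plate controls and blanks / Technique: fluorescence dequenching at 485/520 nm / Compound: 10 µM final, single point / Also added: Fluorescein- and BHQ1-tagged 47-mer duplex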
# CHOP inhibitor: blocks CHOP induction under ER stress. 220,000 tested, 3.8% active. CHO-K1 CHOP-promoter luciferase, tunicamycin-induced, 15-18 h. inhibition, % at 10 µM;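 active = compounds that reduced the stress-induced luciferase reporter signal by more than about 70% of percent inhibition, limit read from the data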;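 also: 0% = tunicamycin plus vehicle and 100% = wells without tunicamycin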
# PKD1 inh: PKD1 (human) kinase inhibition; AID 797; Q15139; PKD1 kinase fluorescence polarization assay; inhibition, % (concentration not given with the values); 200,000 tested, 0.056% active
# Target sequence (Q15139 whole entry, looked up): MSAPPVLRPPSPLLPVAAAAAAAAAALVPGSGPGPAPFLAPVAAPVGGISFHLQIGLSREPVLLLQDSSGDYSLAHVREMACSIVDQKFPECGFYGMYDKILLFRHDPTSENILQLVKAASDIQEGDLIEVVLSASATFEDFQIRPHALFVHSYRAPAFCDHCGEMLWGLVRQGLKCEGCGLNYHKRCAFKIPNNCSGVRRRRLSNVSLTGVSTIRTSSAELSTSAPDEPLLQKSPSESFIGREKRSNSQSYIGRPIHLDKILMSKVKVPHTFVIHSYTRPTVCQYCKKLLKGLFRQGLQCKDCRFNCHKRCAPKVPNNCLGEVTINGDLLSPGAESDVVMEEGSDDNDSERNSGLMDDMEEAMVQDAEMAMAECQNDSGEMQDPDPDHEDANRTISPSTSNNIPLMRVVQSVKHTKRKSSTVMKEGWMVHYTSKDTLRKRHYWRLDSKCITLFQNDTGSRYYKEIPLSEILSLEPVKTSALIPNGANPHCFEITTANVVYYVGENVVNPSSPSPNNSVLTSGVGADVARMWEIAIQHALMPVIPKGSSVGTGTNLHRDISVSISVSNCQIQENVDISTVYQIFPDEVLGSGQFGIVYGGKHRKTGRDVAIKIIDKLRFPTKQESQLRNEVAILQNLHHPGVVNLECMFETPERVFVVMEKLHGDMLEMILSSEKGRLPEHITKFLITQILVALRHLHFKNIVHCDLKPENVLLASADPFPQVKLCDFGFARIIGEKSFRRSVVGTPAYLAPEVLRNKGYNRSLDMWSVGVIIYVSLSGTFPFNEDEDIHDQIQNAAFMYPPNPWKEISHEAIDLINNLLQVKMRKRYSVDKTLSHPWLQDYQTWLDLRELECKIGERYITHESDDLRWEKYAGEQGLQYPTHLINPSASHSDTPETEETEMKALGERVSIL
# * hit, by the source's call; . = not tested or not shown. Rule as the data show it, unless noted: active = inhibition above about 50%; inactive = the rest.
SMILES,Arbovirus inh,Wee1 degr inh,L major viab,Rad51 HR inh,CHOP inhibitor,PKD1 inh
O=C(O)CC1S/C(=N/N=C/c2ccc(-c3ccc(Cl)cc3[N+](=O)[O-])o2)NC1=O (stereo not drawn),0,0,99*,-7,11,7
CCOC(=O)C1=C(C)Nc2ccccc2N=C1NC(=O)/C=C/c1ccc(OC)cc1OC,-2,-1,80*,-6,1,10
Oc1ccc(CN2CCCCC2)c2cccnc12,-15,-2,101*,.,9,-2
CC(C)CCN(C(=O)Nc1ccccc1)C(C)c1cccs1 (stereo not drawn),-2,-2,83*,-2,4,-7
CCC(=O)NC(c1ccccc1)c1c(OC(C)=O)ccc2ccccc12 (stereo not drawn),4,-2,1,1,25,-1
CCCn1nnc(NC(=S)NC(=O)/C=C/c2ccco2)n1,.,-2,.,.,17,.
CCN1C(=O)c2cccc3c(S(=O)(=O)NCc4ccccn4)ccc1c23,-8,0,65*,15,-13,2
Oc1ccc(F)c2cccnc12,5,-2,8,.,72*,0
O=C(Cn1c(=O)oc2cc(S(=O)(=O)N3CCCC3)ccc21)N1CCc2ccccc2C1,-4,-2,100*,-8,85*,1
COc1ccc(CCn2c(C)cc(C(=O)CCl)c2C)cc1OC,-35,-5,89*,-4,-146,-8
COc1cccc(C(C(=O)NC2CCCC2)N(C(=O)c2ccco2)c2ccc(-n3cnnn3)c(C)c2)c1OC (stereo not drawn),3,3,-10,.,3,0
O=C(Nc1nncs1)c1cc2c(s1)CCC2,1,0,-10,-5,6,-2
O=C1CC(=O)N(CCc2ccccc2)C(=O)N1CCc1ccccc1,24,-1,-4,-14,21,12
COCc1cc(C)nc(N/N=C/c2ccc(Cl)c(Cl)c2)c1C#N,3,-1,85*,-3,10,-12
Cc1cc(C)cc(OCC(=O)Nc2ccccc2N2CCCCC2)c1,10,0,-5,-1,86*,2
Cc1ccccc1Cn1c(CN2CCc3ccccc3C2)nc2c1c(=O)n(C)c(=O)n2C,-2,-1,81*,-8,39,-1
O=C(/C=C/c1ccc([N+](=O)[O-])s1)N1CCCCC1,-10,2,98*,-4,-44,-4
Cn1c(SCC(=O)N2CCCC2=O)nc2ccccc21,4,-2,-6,7,49,-7
COc1cccc(C(=O)NCC(c2cccnc2)N2CCN(c3ccccc3OC)CC2)c1 (stereo not drawn),-7,-1,88*,.,-19,-12
O=C1C2CC=CCC2C(=O)N1c1ccc(NCCc2cccc(F)c2)c([N+](=O)[O-])c1 (stereo not drawn),-4,2,61*,-7,26,0
CCOc1ccccc1C(=O)Nc1ccc(-n2nncc2C(C)(C)C)cc1,5,0,0,7,-5,2
CCOC(=O)c1ccc(NC(=S)N(CCN(C)C)Cc2cccs2)cc1,-3,-2,18,8,9,12
CN1CCN(c2ccc([N+](=O)[O-])c(-n3nc(-c4ccccc4)c4ccccc4c3=O)c2)CC1,-12,-2,99*,9,-1,-7
CCOC(=O)C1CCN(Cc2ccc(OC)cc2OC)CC1,-2,-4,-2,5,24,-5
COc1cc(/C=C(\C#N)C(=O)c2ccc(O)c(O)c2)cc(I)c1O,.,.,.,.,86*,.
SMILES,Arbovirus inh,Wee1 degr inh,L major viab,Rad51 HR inh,CHOP inhibitor,PKD1 inh
Cc1ccc(CC2CC(=O)N(CCc3ccccc3)C2=O)cc1 (stereo not drawn),1,-1,0,8,19,-3
Cc1ccc(C(=O)Nc2ccc([N+](=O)[O-])cn2)o1,-8,2,21,.,-12,-7
COc1ccc(C(=O)Nc2sc(C)c(-c3ccccc3)c2C#N)cc1OC,-10,0,26,-9,52,0
Cc1ccc(C)c(Cn2c(C)nc3c(sc(=S)n3-c3ccccc3)c2=O)c1,-6,0,2,3,-7,-6
O=C(COc1ccc(Br)cc1)Nc1nc(-c2cccnc2)cs1,.,-1,.,-8,27,.
NC(=O)CC(NC(=O)c1ccc(Br)cc1)c1ccc(NCc2ccc(F)cc2)c([N+](=O)[O-])c1 (stereo not drawn),.,.,.,-3,65,.
O=C(CSc1nc2c(c(=O)n1-c1ccccc1)SCC2)N1CCOCC1,10,-3,-1,4,12,1
CC1=C(C#N)C(/C=N/OCc2ccc(F)cc2Cl)CC(=O)N1 (stereo not drawn),0,0,5,-1,26,4
Cc1nc(NC(=O)c2cccc(Cl)c2)sc1C(=O)N1CCCCC1,-1,-1,-6,8,-14,-1
Cc1cccc(CC(Cc2nc3ccccc3[nH]2)c2nc3ccccc3[nH]2)c1 (stereo not drawn),-8,0,93*,-10,-77,-7
CCC(=O)Nc1cccc(NC(=S)NC(=O)c2ccccc2C)c1,9,6,3,5,-4,-4
CSCCC(NS(=O)(=O)c1ccc(Cl)cc1)C(=O)O (stereo not drawn),11,-1,-4,-14,-7,2
CC(=O)N(CCCN(C)C)CCC(C)CCC=C(C)C (stereo not drawn),4,-2,100*,-2,-17,-8
Nc1cc(S(=O)(=O)N2CCCCC2)ccc1Oc1ccc(Cl)cc1,-1,1,-7,10,49,0
CCOC(=O)c1cnc2c(C)cccc2c1Nc1ccc(N2CCOCC2)cc1,-8,-3,43,1,46,9
Cc1cc2cc(C)c3nnc(SCC(=O)Nc4ccc(S(=O)(=O)N5CCCCC5)cc4)n3c2cc1C,-22,1,56*,-3,28,4
CC(=O)N1CCN(c2ccc(OC[C@H]3CO[C@](Cn4ccnc4)(c4ccc(Cl)cc4Cl)O3)cc2)CC1,-10,-2,89*,-10,8,-9
Cc1cccc(/C=N/NC(=O)c2ccc(Br)cc2)c1,-7,-1,-6,6,-4,-2
CC(C)(CO)NC(=O)C12CC3CC(CC(Br)(C3)C1)C2,.,-1,.,.,8,.
CCCCN=C1NN=C(c2ccc3c(c2)OCCO3)CS1,12,2,-2,1,-2,1
O=C(Cn1cc([N+](=O)[O-])cn1)NCc1cc2ccccc2[nH]1,5,-1,-8,6,17,8
CCOC(=O)CSc1nc2nc(C)cc(C)n2n1,3,-3,-5,-7,83*,1
O=C(CS(=O)(=O)Cc1ccccc1)N1CCN(Cc2ccc3c(c2)OCO3)CC1,6,5,69*,8,31,1
CCOC(=O)N1CCN(CCC(=O)c2ccc(OC)cc2)CC1,-12,-2,82*,0,-45,5
CC1(C)CCCN(C(=O)c2ccc3c(c2NCCO)C(=O)c2ccccc2C3=O)C1,-17,2,100*,.,36,-6
